Calls of active or inactive are those of the source. The calls are words filed in the database; no cut-off is given here.
Key:
RAW264.7 = test: Activation of RXR/LXR heterodimer in mouse RAW264.7 cells assessed as increase in ABCA1 protein level at 10 uM after 24 hrs by Western blotting analysis; type: cell-based
[1] = Activation of LXR in mouse C2C12 cells assessed as induction of ApoD mRNA expression at 10 uM after 24 hrs by quantitative RT-PCR analysis; type: cell-based
Method in brief: (§1)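 C2C12 myoblasts grown in DMEM/10% FBS, differentiated at confluence in 2% horse serum, medium changed every other day for 5 days; myotubes treated 24 h with or without T0901317 (1 μM). Total RNA, DNase-treated, oligo(dT) RT from 0.5 μg, SYBR green qPCR; normalized to β-actin (delta-delta Ct), fold over vehicle; mean ± SD of four determinants, one of two experiments.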

[2] = Activation of LXR in mouse C2C12 cells assessed as induction of ApoE mRNA expression at 10 uM after 24 hrs by quantitative RT-PCR analysis; type: cell-based; method in brief: as §1
[3] = Activation of LXR in mouse C2C12 cells assessed as induction of FAS mRNA expression at 10 uM after 24 hrs in presence of T0901317 by quantitative RT-PCR analysis; type: cell-based; method in brief: as §1
[4] = molecular target: T1, Peroxisome proliferator-activated receptor delta (Mus musculus) (UniProt P35396); test: Activation of PPARdelta in mouse C2C12 cells assessed as induction of CPT1A mRNA expression at 10 uM after 24 hrs by quantitative RT-PCR analysis; type: cell-based
T1 sequence (whole entry): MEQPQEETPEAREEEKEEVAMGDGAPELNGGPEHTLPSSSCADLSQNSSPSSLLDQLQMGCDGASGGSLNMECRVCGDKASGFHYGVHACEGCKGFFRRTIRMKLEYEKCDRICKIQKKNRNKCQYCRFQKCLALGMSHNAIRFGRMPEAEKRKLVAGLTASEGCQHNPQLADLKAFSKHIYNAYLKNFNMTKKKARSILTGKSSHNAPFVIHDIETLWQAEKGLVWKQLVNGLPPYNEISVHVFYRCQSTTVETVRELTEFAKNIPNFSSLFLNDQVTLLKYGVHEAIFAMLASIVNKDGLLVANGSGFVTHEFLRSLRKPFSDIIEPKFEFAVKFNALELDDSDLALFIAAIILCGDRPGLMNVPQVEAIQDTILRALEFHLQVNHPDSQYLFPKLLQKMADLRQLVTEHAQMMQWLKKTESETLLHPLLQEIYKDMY
Method in brief: (§2)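 Differentiated C2C12 myotubes (2% horse serum, 5 days) exposed 24 h with or without PPARδ agonist GW501516 (1 μM). mRNA quantified by SYBR green real-time RT-PCR, normalized to β-actin by delta-delta Ct, and expressed as fold induction vs vehicle; means ± SD of four determinants from one of two independent experiments; one-way ANOVA with Bonferroni.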

[5] = molecular target: T1, Peroxisome proliferator-activated receptor delta (Mus musculus); test: Activation of PPARdelta in mouse C2C12 cells assessed as induction of ANGPTL4 mRNA expression at 10 uM after 24 hrs in presence of GW501516 by quantitative RT-PCR analysis; type: cell-based; method in brief: as §2
[6] = molecular target: T2, Retinoic acid receptor RXR-beta (Homo sapiens) (UniProt P28702); test: Binding affinity to RXRbeta (unknown origin) by receptor-SRC1 cofactor complex formation assay
T2 sequence (whole entry): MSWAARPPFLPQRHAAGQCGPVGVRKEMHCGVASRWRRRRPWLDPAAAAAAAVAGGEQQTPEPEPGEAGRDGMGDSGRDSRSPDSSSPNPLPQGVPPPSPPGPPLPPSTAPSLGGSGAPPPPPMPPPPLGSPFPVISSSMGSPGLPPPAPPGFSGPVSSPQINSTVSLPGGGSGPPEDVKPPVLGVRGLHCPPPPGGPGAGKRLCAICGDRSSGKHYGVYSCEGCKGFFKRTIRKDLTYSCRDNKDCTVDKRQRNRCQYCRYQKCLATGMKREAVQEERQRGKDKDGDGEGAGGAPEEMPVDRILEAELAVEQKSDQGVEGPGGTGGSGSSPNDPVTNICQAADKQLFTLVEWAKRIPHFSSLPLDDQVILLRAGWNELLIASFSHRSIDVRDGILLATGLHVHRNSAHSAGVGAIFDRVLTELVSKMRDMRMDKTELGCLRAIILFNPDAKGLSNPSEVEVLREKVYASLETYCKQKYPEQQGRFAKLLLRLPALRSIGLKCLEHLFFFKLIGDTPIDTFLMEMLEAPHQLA
Method in brief: (§3)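 Ligand-dependent binding of RXR isotype to coactivator SRC-1 in an NR cofactor kit, detected with HRP-conjugated anti-RXR antibody at OD450. The full agonist CD3254 defined 100% and vehicle 0%. Efficacy was taken as maximum B/Bmax% and potency as EC50.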

[7] = molecular target: T3, Retinoic acid receptor RXR-gamma (Homo sapiens) (UniProt P48443); test: Binding affinity to RXRgamma (unknown origin) by receptor-SRC1 cofactor complex formation assay; method in brief: as §3
T3 sequence (whole entry): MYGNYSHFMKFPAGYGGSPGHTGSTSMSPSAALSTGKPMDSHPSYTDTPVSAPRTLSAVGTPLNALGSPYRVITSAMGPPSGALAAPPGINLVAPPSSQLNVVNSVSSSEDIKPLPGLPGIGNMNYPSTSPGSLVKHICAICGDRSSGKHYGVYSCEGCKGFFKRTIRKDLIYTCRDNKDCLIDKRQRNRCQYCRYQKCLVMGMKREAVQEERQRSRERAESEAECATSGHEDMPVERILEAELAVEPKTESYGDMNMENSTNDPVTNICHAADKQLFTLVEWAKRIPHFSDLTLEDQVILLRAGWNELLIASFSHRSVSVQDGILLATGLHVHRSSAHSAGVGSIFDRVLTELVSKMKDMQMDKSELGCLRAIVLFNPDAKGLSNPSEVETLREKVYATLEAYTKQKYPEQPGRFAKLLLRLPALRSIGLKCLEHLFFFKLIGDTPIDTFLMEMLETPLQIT

With `CC(C)=CCc1cc([C@@H]2CC(=O)c3ccc(O)c(CC=C(C)C)c3O2)cc2c1OC(C(C)(C)O)C2` (stereo partly drawn) the Activity (RAW264.7) was “Active”, the Activity [1] was “Active” and the Activity [2] was “Active”. The Activity [3] was “inactive”, the Activity [4] was “Active” and the Activity [5] was “Active”. For the same compound, the Activity [6] was “inactive” and the Activity [7] was “inactive”.
